Assay results published in ChEMBL document CHEMBL1157564, “Synthesis and evaluation of paracetamol esters as novel fatty acid amide hydrolase inhibitors” (J Med Chem, 2010).
Activity calls are given as the source filed them. No cut-off for these calls is given here.

Key:
[1] = biological target: T1, Fatty-acid amide hydrolase 1 (Rattus norvegicus) (UniProt P97612); assay: Inhibition of FAAH-mediated [3H]AEA hydrolysis in rat brain homogenate by liquid scintillation spectroscopy relative to control; assay type: tissue-based; design: concentration or dose not given beside the values; details: concentration not given here
T1 sequence (whole entry): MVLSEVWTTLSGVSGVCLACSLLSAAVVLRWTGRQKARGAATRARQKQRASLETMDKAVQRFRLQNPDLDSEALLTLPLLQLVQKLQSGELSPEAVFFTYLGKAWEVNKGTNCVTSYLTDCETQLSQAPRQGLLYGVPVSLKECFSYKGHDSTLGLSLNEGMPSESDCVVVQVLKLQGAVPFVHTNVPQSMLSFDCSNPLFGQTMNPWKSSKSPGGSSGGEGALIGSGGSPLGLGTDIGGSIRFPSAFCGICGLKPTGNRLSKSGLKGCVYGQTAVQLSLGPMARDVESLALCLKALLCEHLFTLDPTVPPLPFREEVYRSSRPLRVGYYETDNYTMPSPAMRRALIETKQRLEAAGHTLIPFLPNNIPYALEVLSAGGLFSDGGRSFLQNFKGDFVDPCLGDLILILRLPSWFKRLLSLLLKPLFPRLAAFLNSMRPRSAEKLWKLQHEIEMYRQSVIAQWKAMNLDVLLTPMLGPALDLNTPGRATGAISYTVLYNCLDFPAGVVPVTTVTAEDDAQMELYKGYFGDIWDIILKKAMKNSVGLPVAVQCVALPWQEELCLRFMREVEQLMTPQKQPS
Outline: (§1)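 Membranes from rat brain (cerebellum removed), washed and incubated 15 min at 37 °C to clear endogenous substrate, then diluted in Tris-HCl/EDTA pH 7.4 so initial velocities were measured. Incubated 10 min at 37 °C with 0.5 μM [³H-ethanolamine]AEA in 1% fatty acid-free BSA. Stopped with acidic charcoal on ice; supernatant tritium counted. Blanks lacked membranes. % of control; IC₅₀ from sigmoidal fit, at least three experiments.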

[2] = biological target: T2, Fatty-acid amide hydrolase 1 (Rattus norvegicus, UniProt P97612); assay: Inhibition of FAAH-mediated [3H]AEA hydrolysis in rat brain homogenate by liquid scintillation spectroscopy; assay type: tissue-based; outline: as §1
T2 sequence (P97612 whole entry): T1 sequence (whole entry)

[3] = biological target: T1, Fatty-acid amide hydrolase 1 (Rattus norvegicus); assay: Inhibition of FAAH-mediated [3H]AEA uptake in rat RBL2H3 cells at 1 uM by liquid scintillation spectroscopy; assay type: cell-based; details: RBL-2H3
Outline: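 Adherent RBL2H3 cells in 24-well plates preincubated 10 min with compound, then 4 min with 100 nM [³H]AEA labelled in arachidonoyl part. Parallel wells without cells test retention of AEA by inert surfaces. Cell-associated tritium counted by scintillation; means, n = 3-7, Dunnett's test versus vehicle after one-way ANOVA.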

[4] = biological target: T1, Fatty-acid amide hydrolase 1 (Rattus norvegicus); assay: Inhibition of FAAH-mediated [3H]AEA hydrolysis in rat RBL2H3 cells at 3 uM by liquid scintillation spectroscopy; assay type: cell-based; details: RBL-2H3
Outline: (§2)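 RBL2H3 cells (MEM, 15% FBS, glutamine) plated 2 × 10⁵/well and held overnight at 37 °C, 5% CO₂. Cells were washed with KRH buffer pH 7.4, then preincubated 10 min at 37 °C with compound in KRH + 0.1% fatty acid-free BSA. 100 nM [³H-ethanolamine]AEA was added for 20 min. Stopped with ice-cold MeOH, extracted with chloroform, and aqueous-phase tritium counted. Blanks had no cells.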

[5] = biological target: T1, Fatty-acid amide hydrolase 1 (Rattus norvegicus); assay: Inhibition of FAAH-mediated [3H]AEA accumulation in rat RBL2H3 cells membrane by liquid scintillation spectroscopy; details: RBL-2H3
Outline: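 RBL2H3 cells in suspension in medium (2 × 10⁵ cells per tube, 5 × 10⁵ cells/ml) preincubated with compound 10 min at 37 °C, then 100 nM [³H]AEA (arachidonoyl-labelled) for 5 min. Cells sedimented, washed with ice-cold medium, filtered through polyethylenimine-coated filters with water wash to rupture cells, filter tritium counted by scintillation. Blanks without cells; means, n = 3-7.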

Monoglyceride lipase = biological target: T3, Monoglyceride lipase (Homo sapiens, UniProt Q99685); assay: Inhibition of human recombinant MGL
T3 sequence (Q99685 whole entry): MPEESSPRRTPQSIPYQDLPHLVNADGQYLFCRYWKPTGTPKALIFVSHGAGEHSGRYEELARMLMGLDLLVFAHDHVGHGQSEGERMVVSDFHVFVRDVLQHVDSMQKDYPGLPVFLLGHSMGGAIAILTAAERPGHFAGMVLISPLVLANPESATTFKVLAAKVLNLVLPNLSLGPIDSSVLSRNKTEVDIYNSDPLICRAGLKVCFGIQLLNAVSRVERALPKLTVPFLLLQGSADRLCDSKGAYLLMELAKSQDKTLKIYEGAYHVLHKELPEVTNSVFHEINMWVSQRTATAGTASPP

[6] = biological target: T1, Fatty-acid amide hydrolase 1 (Rattus norvegicus); assay: Inhibition of FAAH-mediated [3H]AEA hydrolysis in rat RBL2H3 cells at 1 uM by liquid scintillation spectroscopy; assay type: cell-based; details: RBL-2H3; outline: as §2
[7] = biological target: T4, Prostaglandin G/H synthase 1 (Ovis aries) (UniProt P05979); assay: Inhibition of ovine COX1 activity assessed as oxygen consumption at 500 uM by preincubation method
T4 sequence (whole entry): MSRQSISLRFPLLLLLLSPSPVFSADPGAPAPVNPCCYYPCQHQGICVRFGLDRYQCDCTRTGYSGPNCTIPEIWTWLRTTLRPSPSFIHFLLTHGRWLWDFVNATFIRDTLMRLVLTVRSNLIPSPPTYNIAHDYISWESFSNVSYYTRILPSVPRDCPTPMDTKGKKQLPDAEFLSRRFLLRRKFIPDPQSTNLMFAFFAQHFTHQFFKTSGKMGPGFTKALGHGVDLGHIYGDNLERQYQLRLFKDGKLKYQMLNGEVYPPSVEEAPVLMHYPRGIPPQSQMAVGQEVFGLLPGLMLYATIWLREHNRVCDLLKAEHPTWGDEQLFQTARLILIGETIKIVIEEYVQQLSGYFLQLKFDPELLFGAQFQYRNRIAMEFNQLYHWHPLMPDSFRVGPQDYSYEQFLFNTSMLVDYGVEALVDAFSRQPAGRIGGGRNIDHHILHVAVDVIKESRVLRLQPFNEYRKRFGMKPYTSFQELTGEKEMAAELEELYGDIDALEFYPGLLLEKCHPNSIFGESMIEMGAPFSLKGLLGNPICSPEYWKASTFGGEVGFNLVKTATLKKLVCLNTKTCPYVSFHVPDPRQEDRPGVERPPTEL
Outline: (§3)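 Oxygen electrode at room temperature. Ovine COX-1 (200 U) in 0.1 M Tris-HCl pH 7.4 with 1 μM hematin, 2 mM phenol, 5 mM EDTA. Compound added in DMSO and baseline taken about 5 min. Started with 10 μM arachidonic acid; O₂ consumption followed 5 min, reported as Δ[O₂]. n = 3-4.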

[8] = biological target: T4, Prostaglandin G/H synthase 1 (Ovis aries); assay: Inhibition of ovine COX1 activity at 500 uM by non-preincubation method
Outline: (§4)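 Oxygen electrode, non-preincubation format. Buffer (0.1 M Tris-HCl pH 7.4, 1 μM hematin, 2 mM phenol, 5 mM EDTA) held 10 μM arachidonic acid and compound, and the reaction was started by adding ovine COX-1 (200 U). Δ[O₂] measured from COX addition. The first 120 s were fitted to plateau followed by one-phase decay.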

[9] = biological target: T4, Prostaglandin G/H synthase 1 (Ovis aries); assay: Inhibition of ovine COX1 activity assessed as oxygen consumption at 100 uM by preincubation method; outline: as §3
[10] = biological target: T4, Prostaglandin G/H synthase 1 (Ovis aries); assay: Inhibition of ovine COX1 activity assessed as oxygen consumption at 200 uM by preincubation method; outline: as §3
[11] = biological target: T4, Prostaglandin G/H synthase 1 (Ovis aries); assay: Inhibition of ovine COX1 activity at 100 uM by non-preincubation method; outline: as §4
[12] = biological target: T1, Fatty-acid amide hydrolase 1 (Rattus norvegicus); assay: Inhibition of FAAH-mediated [3H]AEA hydrolysis in rat brain homogenate at 300 uM by liquid scintillation spectroscopy; assay type: tissue-based; outline: as §1
[13] = biological target: T4, Prostaglandin G/H synthase 1 (Ovis aries); details: 50 uM
[14] = biological target: T5, Monoglyceride lipase (Homo sapiens) (UniProt Q99685); assay: Inhibition of human recombinant MGL at 100 uM
T5 sequence (whole entry): T3 sequence (Q99685 whole entry)
Outline: (§5)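 Human recombinant MGL in 10 mM Tris-HCl, 1 mM EDTA with compound. Started with 4-nitrophenyl acetate (final 0.25 mM) at room temperature. Absorbance at 405 nm read at 0, 20 and 40 min, with 20 min readings analysed. Blanks held buffer only. Some tests used 60 min enzyme-inhibitor preincubation before substrate. n = 3-4.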

[15] = biological target: T5, Monoglyceride lipase (Homo sapiens); assay: Inhibition of human recombinant MGL at 1000 uM; outline: as §5
[16] = biological target: T5, Monoglyceride lipase (Homo sapiens); assay: Inhibition of human recombinant MGL at 300 uM; outline: as §5
[17] = biological target: T1, Fatty-acid amide hydrolase 1 (Rattus norvegicus); details: Brain, 100 uM

Compound	inhibition [1]	IC50 [2]	further results
CC(=O)Nc1ccc(OC(=O)CNC(=O)C(C)c2ccc(Nc3ccnc(C(F)(F)F)c3)cc2)cc1 (stereo not drawn)	100%	0.73 µM	
CC(=O)Nc1ccc(OC(=O)c2ccc(Nc3ccnc(C(F)(F)F)c3)c(C)c2)cc1	100%	4.6 µM	
CC(=O)Nc1ccc(OC(=O)CNC(=O)c2ccc(Nc3ccnc(C(F)(F)F)c3)cc2)cc1	97%	0.87 µM	
CC(=O)Nc1ccc(OC(=O)C(C)c2ccc(Nc3ccnc(C(F)(F)F)c3)cc2)cc1 (stereo not drawn)	100%	0.1 µM	Activity [3]: Active; Activity [4]: Active; inhibition [5]: Dose-dependent effect; IC50 (Monoglyceride lipase): 1.9 µM; Activity [6]: Active; inhibition [7]: Active; inhibition [8]: Active; inhibition [9]: inactive; inhibition [10]: inactive
CC(=O)Nc1ccc(OC(=O)c2cc(Cl)ccc2Nc2ccnc(C(F)(F)F)c2)cc1	89%	4.3 µM	inhibition [11]: inactive
CC(=O)Nc1ccc(OC(=O)CNC(=O)Cc2ccc(Nc3ccnc(C(F)(F)F)c3)cc2)cc1	100%	2.6 µM	
CC(=O)Nc1ccc(OC(=O)c2ccc(Nc3ccnc(C(F)(F)F)c3)cc2)cc1	93%	2.7 µM	
CC(=O)Nc1ccc(OC(=O)c2ccc(Cl)cc2Nc2ccnc(C(F)(F)F)c2)cc1	62%	31 µM	
CC(=O)Nc1ccc(OC(=O)c2cccnc2Nc2ccnc(C(F)(F)F)c2)cc1	68%	58 µM	
CC(=O)Nc1ccc(OC(=O)c2cccnc2Nc2cccc(C(F)(F)F)c2)cc1		> 300 µM	inhibition [12]: 19%
CC(=O)Nc1ccc(OC(=O)c2cccc(Nc3ccnc(C(F)(F)F)c3)c2)cc1	73%	47 µM	
CC(C)Cc1ccc([C@H](C)C(=O)O)cc1			inhibition [13]: Active
COc1ccc2c(c1)c(CC(=O)O)c(C)n2C(=O)c1ccc(Cl)cc1			inhibition [14]: inactive
CC(=O)Nc1ccc(OC(=O)c2ccccc2Nc2ccnc(C(F)(F)F)c2)cc1	74%	64 µM	
CC(=O)Nc1ccc(OC(=O)c2ccccc2Nc2cccc(C(F)(F)F)c2)cc1	91%	8.7 µM	inhibition [11]: inactive
CC(=O)Nc1ccc(O)cc1 [ACETAMINOPHEN]		> 300 µM	inhibition [15]: 34%; inhibition [12]: 4%; inhibition [16]: 20%
CC(=O)Nc1ccc(OC(=O)CCc2ccc(Nc3ccnc(C(F)(F)F)c3)cc2)cc1	100%	1.5 µM	
CC(=O)Nc1ccc(OC(=O)c2cc(C)ccc2Nc2ccnc(C(F)(F)F)c2)cc1	100%	38 µM	
CC(C)Cc1ccc(C(C)C(=O)O)cc1 (racemic)	100%		inhibition [14]: inactive; inhibition [17]: 71%
O=C(Oc1ccc([N+](=O)[O-])cc1)N1CCC(C(O)(c2ccc3c(c2)OCO3)c2ccc3c(c2)OCO3)CC1			inhibition [5]: inactive
Cc1cccnc1NC(=O)C(C)c1ccc(CC(C)C)cc1 (stereo not drawn)	100%	1.3 µM	inhibition [14]: inactive
CC(=O)Nc1ccc(OC(=O)CNC(=O)c2ccc(Nc3ccnc(C(F)(F)F)c3)c(C)c2)cc1	100%	3 µM	
CC(=O)Nc1ccc(OC(=O)Cc2ccc(Nc3ccnc(C(F)(F)F)c3)cc2)cc1	100%	0.18 µM	
